Source: ChEMBL document CHEMBL1139357, “Synthesis and anti-hepatitis B virus and anti-hepatitis C virus activities of 7-deazaneplanocin A analogues in vitro” (J Med Chem, 2009)

Key:
[1] = Cytotoxicity against ET cells at 20uM; assay type: cell-based
How it was run: (§1)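 ET replicon cells seeded at 5000/well overnight without G418; serially diluted compound for 3 days; viability by tetrazolium-based CytoTox-1 proliferation assay. Four replicates; IC50 is the concentration cutting viability by 50%. Weak compounds given as percent of control at 20 µM.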

[2] = Cytotoxicity against human HepG2(2.2.15) cells assessed as uptake of neutral red dye after 24 hrs; assay type: cell-based; conditions: HepG2 2.2.15, 24 h
How it was run: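 2.2.15 cells, confluent, dosed daily for nine consecutive days; cytotoxicity by neutral red dye uptake 24 h after the last treatment.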

[3] = system: Hepatitis C virus; experiment: Antiviral activity against HCV in ET cells assessed as activity of luciferase reporter at 20 uM by subgenomic RNA replicon assay; assay type: functional, Hepacivirus hominis
How it was run: (§2)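 ET replicon cells (dicistronic HCV replicon with firefly luciferase, three adaptive mutations) seeded at 5000/well overnight in DMEM without G418; serial compound dilutions added, 3 days incubation, luciferase read by Steady-Glo. Four replicates per point; EC50 is 50% luciferase inhibition. Marginal actives given as percent inhibition versus control at 20 µM.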

[4] = system: Hepatitis B virus; experiment: Antiviral activity against HBV in human HepG2(2.2.15) cells assessed as extracellular HBV virion DNA level after 24 hrs; assay type: functional, organism-based; conditions: HepG2 2.2.15, 24 h
How it was run: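 Confluent HBV-producing 2.2.15 cell cultures were given nine consecutive daily doses of compound. Extracellular HBV DNA was measured by quantitative blot hybridization 24 h after the last dose. Cytotoxicity was read by neutral red uptake 24 h after the last dose.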

[5] = Cytotoxicity against ET cells; assay type: cell-based; conditions: for IC50: ET; how it was run: as §1
[6] = Cytotoxicity against human Huh7 cells assessed as rRNA level after 5 days; assay type: cell-based; conditions: huh-7, 120 h
How it was run: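 Huh-7 cells carrying a subgenomic HCV replicon (clone B) were seeded at 3000 cells/well. Compound was added in duplicate at two dilutions right after seeding, then cells were incubated 5 days at 37 °C, 5% CO2. Total RNA was isolated, and replicon RNA and an rRNA internal control were co-amplified by one-step multiplex real-time RT-PCR.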

[7] = system: Hepatitis C virus; experiment: Antiviral activity against HCV in human Huh7 cells assessed as reduction of viral level after 5 days by RNA subgenomic replicon assay; assay type: functional, organism-based, Hepacivirus hominis; conditions: Huh-7, 120 h
How it was run: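 Huh-7 clone B subgenomic replicon cells seeded at 3000/well, compounds added in duplicate at two dilutions right after seeding; 5 days at 37 °C, 5% CO2. Total RNA isolated; replicon RNA and rRNA control amplified by multiplex one-step real-time RT-PCR. Activity as ΔCt versus no-drug control; EC50/EC90 for 50%/90% reduction.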

[8] = system: Hepatitis B virus; experiment: Antiviral activity against HBV in human HepG2(2.2.15) cells assessed as replication intermediates after 24 hrs; assay type: functional, organism-based; conditions: HepG2 2.2.15, 24 h
How it was run: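 Confluent 2.2.15 cultures in 96-well format given nine consecutive daily doses; HBV DNA quantified by blot hybridization 24 h after the last treatment.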

[9] = system: Hepatitis C virus; experiment: Antiviral activity against HCV in ET cells assessed as activity of luciferase reporter by subgenomic RNA replicon assay; assay type: functional, organism-based, Hepacivirus hominis; how it was run: as §2
[10] = system: Hepatitis B virus; experiment: Antiviral activity against adefovir-resistant HBV reverse transcriptase M204I mutant in human Huh7 cells after 4 days by intracellular HBV DNA replication assay; assay type: functional, organism-based; conditions: Huh-7, 96 h
How it was run: (§3)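 In a 5-day transient transfection assay, cells expressed wild-type or lamivudine- or adefovir-resistant HBV mutants. After 4 days of drug treatment, intracellular HBV DNA replication intermediates were quantified by Southern blot hybridization.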

[11] = system: Hepatitis B virus; experiment: Antiviral activity against lamivudine-resistant HBV reverse transcriptase LM/reverse transcriptase MV double mutant in human Huh7 cells after 4 days by intracellular HBV DNA replication assay; assay type: functional, organism-based; conditions: Huh-7, 96 h; how it was run: as §3
[12] = system: Hepatitis B virus; experiment: Antiviral activity against adefovir-resistant HBV reverse transcriptase 236T mutant in human Huh7 cells after 4 days by intracellular HBV DNA replication assay; assay type: functional, organism-based; conditions: Huh-7, 96 h; how it was run: as §3
[13] = system: Hepatitis B virus; experiment: Antiviral activity against lamivudine-resistant HBV reverse transcriptase M204I mutant in human Huh7 cells after 4 days by intracellular HBV DNA replication assay; assay type: functional, organism-based; conditions: Huh-7, 96 h; how it was run: as §3
[14] = system: Hepatitis B virus; experiment: Antiviral activity against adefovir-resistant HBV reverse transcriptase LM/reverse transcriptase MV double mutant in human Huh7 cells after 4 days by intracellular HBV DNA replication assay; assay type: functional, organism-based; conditions: Huh-7, 96 h; how it was run: as §3
[15] = system: Hepatitis B virus; experiment: Antiviral activity against lamivudine-resistant HBV reverse transcriptase M204V mutant in human Huh7 cells after 4 days by intracellular HBV DNA replication assay; assay type: functional, organism-based; conditions: Huh-7, 96 h; how it was run: as §3
[16] = system: Hepatitis B virus; experiment: Antiviral activity against adefovir-resistant HBV reverse transcriptase L180M mutant in human Huh7 cells after 4 days by intracellular HBV DNA replication assay; assay type: functional, organism-based; conditions: Huh-7, 96 h; how it was run: as §3
[17] = system: Hepatitis B virus; experiment: Antiviral activity against lamivudine-resistant HBV reverse transcriptase L180M mutant in human Huh7 cells after 4 days by intracellular HBV DNA replication assay; assay type: functional, organism-based; conditions: Huh-7, 96 h; how it was run: as §3
[18] = system: Hepatitis B virus; experiment: Antiviral activity against adefovir-resistant HBV reverse transcriptase M204V mutant in human Huh7 cells after 4 days by intracellular HBV DNA replication assay; assay type: functional, organism-based; conditions: Huh-7, 96 h; how it was run: as §3
[19] = system: Hepatitis B virus; experiment: Antiviral activity against lamivudine-resistant HBV reverse transcriptase 236T mutant in human Huh7 cells after 4 days by intracellular HBV DNA replication assay; assay type: functional, organism-based; conditions: Huh-7, 96 h; how it was run: as §3
[20] = system: Hepatitis B virus; experiment: Antiviral activity against adefovir-resistant wild type HBV in human Huh7 cells after 4 days by intracellular HBV DNA replication assay; assay type: functional, organism-based; conditions: Huh-7, 96 h; how it was run: as §3
[21] = system: Hepatitis B virus; experiment: Antiviral activity against lamivudine-resistant wild type HBV in human Huh7 cells after 4 days by intracellular HBV DNA replication assay; assay type: functional, organism-based; conditions: Huh-7, 96 h
How it was run: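 Transient transfection of HBV into cells, 5-day assay; compounds applied for 4 days, then intracellular HBV DNA replication intermediates quantified by Southern blot hybridization to derive EC50.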

[22] = Selectivity index, EC50 for HCV to IC50 for ET cells; assay type: functional
How it was run: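 SI50 from ET replicon luciferase EC50 (3-day assay) and CytoTox-1 viability IC50, each averaged from four replicates.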

Compound: N#Cc1cn([C@@H]2C=C(CO)[C@@H](O)[C@H]2O)c2ncnc(N)c12
- Activity [1]: 103.3%
- IC50 [2]: > 300 µM
- Activity [3]: 0.5%
- EC50 [4]: > 10 µM

Compound: Nc1ncnc2c1c(F)cn2[C@@H]1C=C(CO)[C@@H](O)[C@H]1O
- Activity ([5]; et): 112.7%
- IC50 [2]: > 300 µM
- Activity [3]: 9.5%
- EC50 [4]: > 10 µM

Compound: Nc1ccn([C@@H]2O[C@H](CO)[C@@H](O)[C@]2(O)F)c(=O)n1
- CC50 [6]: > 50 µM
- EC50 [7]: 1.7 µM
- EC90 [7]: 5.3 µM

Compound: Nc1ncnc2c1c(I)cn2[C@@H]1C=C(CO)[C@@H](O)[C@H]1O
- EC50 [8]: 1.6 µM
- IC50 [5]: 15 µM
- EC50 [9]: 2.1 µM
- IC50 [2]: > 300 µM
- EC50 [4]: 0.43 µM

Compound: C=Cc1cn([C@@H]2C=C(CO)[C@@H](O)[C@H]2O)c2ncnc(N)c12
- EC50 [8]: 10 µM
- Activity [1]: 99.7%
- IC50 [2]: > 300 µM
- Activity [3]: 49.2%
- EC50 [4]: 3.3 µM

Compound: NC(=O)c1cn([C@@H]2C=C(CO)[C@@H](O)[C@H]2O)c2ncnc(N)c12
- IC50 [5]: 11.8 µM
- EC50 [9]: 1.8 µM
- IC50 [2]: 300 µM
- EC50 [4]: > 10 µM

Compound: C[C@@]1(O)[C@H](O)[C@@H](CO)O[C@H]1n1ccc(N)nc1=O
- CC50 [6]: > 50 µM
- EC50 [7]: 3.5 µM
- EC90 [7]: 11 µM

Compound: Nc1ccn([C@@H]2CS[C@H](CO)O2)c(=O)n1 [LAMIVUDINE]
- EC50 [8]: 0.15 µM
- EC50 [10]: 1.8 µM
- EC50 [11]: > 100 µM
- EC50 [12]: 7.7 µM
- EC50 [13]: > 100 µM
- EC50 [14]: 1.6 µM
- EC50 [15]: > 100 µM
- EC50 [16]: 1.6 µM
- EC50 [17]: 10 µM
- EC50 [18]: 1.5 µM
- IC50 [2]: > 2000 µM
- EC50 [19]: 0.3 µM
- EC50 [4]: 0.048 µM
- EC50 [20]: 1.3 µM
- EC50 [21]: 0.2 µM

Compound: Nc1ncnc2c1c(Cl)cn2[C@@H]1C=C(CO)[C@@H](O)[C@H]1O
- IC50 [5]: 50.1 µM
- EC50 [9]: 14.7 µM
- IC50 [2]: > 300 µM
- EC50 [4]: > 10 µM

Compound: C#Cc1cn([C@@H]2C=C(CO)[C@@H](O)[C@H]2O)c2ncnc(N)c12
- EC50 [8]: 1.8 µM
- IC50 [5]: 48.9 µM
- EC50 [9]: 20.1 µM
- IC50 [2]: > 300 µM
- EC50 [4]: 0.32 µM

Compound: Nc1ncnc2c1ncn2CCOCP(=O)(O)O [ADEFOVIR]
- EC50 [10]: 1.8 µM
- EC50 [12]: 7.7 µM
- EC50 [14]: 1.6 µM
- EC50 [16]: 1.6 µM
- EC50 [18]: 1.5 µM
- EC50 [20]: 1.3 µM

Compound: Nc1ncnc2c1c([N+](=O)[O-])cn2[C@@H]1C=C(CO)[C@@H](O)[C@H]1O
- Activity [1]: 101.5%
- IC50 [2]: > 300 µM
- EC50 [4]: > 10 µM

Compound: Nc1ncnc2c1c(Br)cn2[C@@H]1C=C(CO)[C@@H](O)[C@H]1O
- IC50 [5]: 41.7 µM
- EC50 [9]: 16.7 µM
- IC50 [2]: > 300 µM
- EC50 [4]: > 10 µM

Compound: C[C@@]1(O)[C@H](O)[C@@H](CO)O[C@H]1n1cnc2c(N)ncnc21
- IC50 [5]: > 10 µM
- Ratio [22]: > 66.7
- EC50 [9]: 0.15 µM
